PMC11887798 (Science Advances, 2025)

How the values were obtained:
[1] = tested on: C57BL/6 mice; test: APAP-induced ALF model validation; format: in vivo, mouse; details: APAP 500 mg/kg i.p.
Outline: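 Male C57BL/6 mice were housed under SPF conditions with a 12-hour/12-hour light/dark cycle at 22°C and 45 to 60% humidity. APAP was dissolved in physiological saline by heating at 50°C and given intraperitoneally to induce acute liver failure.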

[2] = molecular target: P-selectin; details: read-out: natural PSGL-1 binding to P-selectin (Kd); ref [23]; cited from earlier work

Row | Molecule | serum ALT and AST ([1]; n = 6) | mortality of mice ([1]; within 72 hours, n = 10) | Kd [2] [nM]
1 | CC(=O)Nc1ccc(O)cc1 [APAP, acetaminophen] | rising rapidly within 12 hours and peaking at 24 hours | over 50% | –
2 | PSGL-1: natural P-selectin ligand on neutrophils (protein, UniProt Q14242 42-412, looked up) P-selectin glycoprotein …: QATEYEYLDYDFLPETEPPEMLRNSTDTTPLTGPGTPESTTVEPAARRSTGLDAGGAVTELTTELANMGNLSTDSAAMEIQTTQPAATEAQTTQPVPTEAQTTPLAATEAQTTRLTATEAQTTPLAATEAQTTPPAATEAQTTQPTGLEAQTTAPAAMEAQTTAPAAMEAQTTPPAAMEAQTTQTTAMEAQTTAPEATEAQTTQPTATEAQTTPLAAMEALSTEPSATEALSMEPTTKRGLFIPFSVSSVTHKGIPMAASNLSVNYPVGAPDHISVKQCLLAILILALVATIFFVCTVVLAVRLSRKGHMYPVRNYSPTEMVCISSLLPDGGEGPSATANGGLSKAKSPGLTPEPREDREGDDLTLHSFLP | – | – | 320
